Here are results for 5 compounds from PMC13077713 (Journal of medicinal chemistry, 2025).

Several values for one entry are separate records, joined by “and”; a condition that tells them apart may be missing. Equal entries are not always repeated. Where two headings read alike, the source gives them in different places.

Series [1] relates to HBV-infected HepG2-NTCP cells. Format: cell-based.
Series [2] concerns the target T1, Cp149 dimers (Hepatitis B virus genotype D subtype ayw, UniProt P03146). The series can be described thus: Cryo-electron microscopy classification of Cp149 capsids assembled with CAM. Format: biochemical, Hepatitis B virus (HBV). An outline of the steps:
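Cp149 was expressed in E. coli BL21 and purified as capsids. These were dissociated with 3 M urea and taken to subunits by SEC. Assembly was triggered manually by mixing 30 μM (1 mg/ml) dimers in 1 mM DTT, 20 mM Tris-HCl pH 7.5 with 200 mM ammonium acetate, with or without 90 μM CAM (ρ = 3). Samples were concentrated 11-fold, imaged by cryo-EM, and particles 2D-classified.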

Series [3] has as its system human hepatocellular carcinoma (HepG2) cells. The series can be described thus: Cytotoxicity, CellTiter 96 cell proliferation assay, HepG2 cells. The format is cell-based. Particulars: read-out: Cytotoxicity, CC50 HepG2; HepG2 cells.
Series [4] deals with preassembled HBV capsids (Cp149 protein) (Hepatitis B virus genotype D subtype ayw, UniProt P03146). The following applies: 20 μM CAM; for Radius (DLS, table) / PD (polydispersity): 7.5 μM Cp149, 30 min; for Radius (DLS, table): 1% DMSO control 24.6 ± 3.4; for PD (polydispersity): 1% DMSO control 32.3 ± 18.6; for average particle radius (DLS, text): 1% DMSO control 24.6 nm.
In series [5] the test system is human peripheral blood mononuclear (PBM) cells. Nature of the series: Cytotoxicity, CellTiter 96 cell proliferation assay, PBM cells. Format: cell-based. The following applies: read-out: Cytotoxicity, CC50 PBM; PBM cells.
The subject of series [6] is HBV DNA production in HepAD38 cells. The series can be described thus: Anti-HBV activity. The format is cell-based, Hepatitis B virus (HBV).
The subject of series [7] is HBV-infected HepG2-NTCP cells. The format is cell-based. The following applies: post-infection treatment.
Series [8] concerns African green monkey kidney (Vero) cells. The series can be described thus: Cytotoxicity, CellTiter 96 cell proliferation assay, Vero cells. Format: cell-based. The following applies: read-out: Cytotoxicity, CC50 Vero; Vero cells.
Series [9] deals with T1, Cp149 dimers.
Series [10] deals with human T lymphoblast (CEM) cells. The series can be described thus: Cytotoxicity, CellTiter 96 cell proliferation assay, CEM cells. The format is cell-based. The following applies: read-out: Cytotoxicity, CC50 CEM; CEM cells.
The target in series [11] is T1, Cp149 dimers. The series can be described thus: Static SAXS of Cp149 capsid assembly in the presence of CAM. The format is biochemical, Hepatitis B virus (HBV). Particulars: ρ = 3, undiluted sample, 30 μM dimers; 1.54 cm^−1 without CAM.
In the next series the test system is HBc in HepAD38 cells. The series can be described thus: Confocal microscopy, nucleo-cytoplasmic distribution of HBc in HepAD38 cells. Particulars: increasing concentration, 72 h. The format is cell-based, Hepatitis B virus (HBV).
A short description of series [12]: Cytotoxicity, CellTiter 96 cell proliferation assay, HepG2 cells. Format: cell-based, human. The following applies: human, HepG2 hepatocellular carcinoma cells.
The nature of series [13]: Cytotoxicity, CellTiter 96 cell proliferation assay, PBM cells. The format is cell-based, human. The following applies: human, peripheral blood mononuclear (PBM) cells.
Series [14] is described as follows: Cytotoxicity, CellTiter 96 cell proliferation assay, Vero cells. Format: cell-based, African green monkey. The following applies: African green monkey, Vero kidney cells.
Series [15] is described as follows: Cytotoxicity, CellTiter 96 cell proliferation assay, CEM cells. The format is cell-based, human. Particulars: human, CEM T lymphoblast cells.
The target in series [16] is T1, Cp149 dimers. Nature of the series: Mass photometry of Cp149 capsid assembly in the presence of CAM. Format: biochemical, Hepatitis B virus (HBV). Particulars: ρ = 3, assembled at 30 μM subunits, diluted to 0.18 μM; 57% without CAM.
[17] abbreviates: read-out: Anti-HBV activity EC50, HBV DNA production, HepAD38 cells.
[18] abbreviates: read-out: Anti-HBV activity EC90, HBV DNA production, HepAD38 cells.
The mark [19] stands for this setting: Hepatitis B virus, HePAD38, read-out: Anti-HBV activity EC50.
The mark [20] stands for this setting: Hepatitis B virus, HePAD38, read-out: Anti-HBV activity EC90.

preassembled HBV capsids (Cp149 protein), sequence (P03146 1-149): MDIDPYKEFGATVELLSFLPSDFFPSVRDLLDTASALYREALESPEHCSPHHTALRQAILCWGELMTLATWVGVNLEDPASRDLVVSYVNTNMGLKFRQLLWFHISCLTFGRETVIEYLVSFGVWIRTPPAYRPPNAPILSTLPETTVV
T1 sequence (P03146 1-149): as above

In the case of `Cc1c(C(=O)C(=O)NCc2cn(CCCCCCCCCCCCCCn3cc(CNC(=O)C(=O)c4c(C)c(C(=O)Nc5ccc(F)c(F)c5)n(C)c4C)nn3)nn2)c(C)n(C)c1C(=O)Nc1ccc(F)c(F)c1` [Compound 6e, 4,4’-(2,2’-(((Tetradecane-1,14-diylbis(1H-1,2,3-triazole-1,4-diyl))bis(methylene))bis(azanediyl))bis(2-oxoacetyl))bis(N-(3,4-difluorophenyl)-1,3,5-trimethyl-1H-pyrrole-2-carboxamide)], in series [1], the “HBeAg EC50 compared to GLP-26 or GLS-4” value is recorded as “nearly eight-fold lower”. Moreover, the “capsids that displayed defects (single-particle analysis)” value on Cp149 dimers [2] (90 μM, 30 μM subunits) is given as “approximately 45%”. Besides, in series [3], the CC50 was greater than 100 µM. In series [4], the “Radius (DLS, table)” value was found to be 214 ± 61.3 nM; the “PD (polydispersity)” value was “Multimodal distribution”; the “average particle radius (DLS, text)” value was 214 nm. Also, the CC50 in series [5] was greater than 100 µM. The “times more potent than reference compound GLP-26” value in [6] (HepAD38 EC50 vs GLP-26) came out at 80 times. For the same compound, in series [6] (setting [17]), the EC50 stood at 0.0001 µM. For the same compound, the EC90 in series [6] (setting [18]) stood at 0.009 ± 0.0002 µM. In series [7], the “fold more potent than GLP-26 at inhibiting HBV virion production” value was 10 fold and the “fold more potent than GLP-26 at inhibiting HBeAg biogenesis” value is 10 fold. In addition, in [8], the CC50 was greater than 100 µM. Also, on Cp149 dimers [9], the “Associated timescale of Rgw” value came to 131 ± 21 ms; the “Associated timescale of 〈N〉w” value is given as 633 ± 77 ms; the “Rgw (mean radius of gyration, plateau)” value is 142 ± 0.3 Å; the “Subunit binding energies −Δg” value stood at 9.5 kT. For the same compound, at Cp149 dimers [9], the “〈N〉w∞ (mean aggregation number at equilibrium)” value is 126 and 126 ± 3. Moreover, in series [10], the CC50 was greater than 100 µM. Moreover, the “SAXS intensity at zero angle I(0)” value at Cp149 dimers [11] was 1.32 cm⁻¹. Also, in the series on HBc in HepAD38 cells, the “levels of HBc inside the nucleus” value is reported as “clear decrease in the levels of HBc inside the nucleus”.
On to `Cc1c(C(=O)C(=O)NCc2cn(CCCCCCCCCCCCCCCCCCn3cc(CNC(=O)C(=O)c4c(C)c(C(=O)Nc5ccc(F)c(F)c5)n(C)c4C)nn3)nn2)c(C)n(C)c1C(=O)Nc1ccc(F)c(F)c1` [Compound 6g, 4,4’-(2,2’-(((Octadecane-1,18-diylbis(1H-1,2,3-triazole-1,4-diyl))bis(methylene))bis(azanediyl))bis(2-oxoacetyl))bis(N-(3,4-difluorophenyl)-1,3,5-trimethyl-1H-pyrrole-2-carboxamide)], for which the CC50 in series [3], in series [5], in series [8] and in series [10] was greater than 100 µM each time. In [6] (HepAD38 vs GLP-26), the “times less potent than GLP-26” value was 2–3 times. Moreover, in series [6] (setting [17]), the 50% effective concentration (EC50) is 0.025 ± 0.024 µM. The EC90 in [6] (setting [18]) was 0.38 ± 0.01 µM.
Turning to `Cc1c(C(=O)C(=O)NCc2c[nH]nn2)c(C)n(C)c1C(=O)Nc1ccc(F)c(F)c1` [Compound 7, 4-(2-(((1H-1,2,3-triazol-4-yl)methyl)amino)-2-oxoacetyl)-N-(3,4-difluorophenyl)-1,3,5-trimethyl-1H-pyrrole-2-carboxamide], the CC50 in [12] is greater than 100 µM; in series [13] it was 74 ± 14 µM; in series [14] it was greater than 100 µM; in series [15], 67.8 ± 19.6 µM. Moreover, the EC50 in series [6] (setting [19]) turned out to be 0.047 ± 0.042 µM. Moreover, in [6] (setting [20]), the EC90 came to 0.58 ± 0.03 µM. Moreover, the “SI: Selectivity index” value in [6] (toxicity in HepG2 / activity in HepAD38) is greater than 2128.
With `CCCCCCCCCCCCn1cc(CNC(=O)C(=O)c2c(C)c(C(=O)Nc3ccc(F)c(F)c3)n(C)c2C)nn1` [Compound 10, N-(3,4-difluorophenyl)-4-(2-(((1-dodecyl-1H-1,2,3-triazol-4-yl)methyl)amino)-2-oxoacetyl)-1,3,5-trimethyl-1H-pyrrole-2-carboxamide], the CC50 in series [12] turned out to be 30.5 ± 25.6 µM; in [13], 1.6 ± 0.6 µM; in series [14], 10.4 ± 9 µM; in [15] it was 9.9 ± 4.6 µM. The EC50 in [6] (setting [19]) was found to be 0.307 ± 0.153 µM. Further, the EC90 in series [6] (setting [20]) is 0.97 ± 0.13 µM.
Regarding `C#CCNC(=O)C(=O)c1c(C)c(C(=O)Nc2ccc(F)c(F)c2)n(C)c1C` [GLP-26], the capsid-sized events on Cp149 dimers [16] was 27%. On Cp149 dimers [2] (ρ = 3 (90 μM), 30 μM Cp149), the “larger objects with an ellipsoidal appearance (2D classification)” value is 17.5%, the “objects that appeared to be T = 3 capsids (2D classification)” value came out at 1.8% and the “objects very similar to T = 4 capsids (2D classification)” value was 81.3%. The CC50 in series [3] is greater than 100 µM. Also, in [4], the “Radius (DLS, table)” value amounted to 53.0 ± 13.6 nM; the “PD (polydispersity)” value is 26.8 ± 9.8%; the “average particle radius (DLS, text)” value is given as 53.0 nm. Further, in series [5], the half-maximal cytotoxic concentration (CC50) was greater than 100 µM. Moreover, the EC50 in [6] (setting [17]) was 0.008 ± 0.001 µM. Also, the EC90 in series [6] (setting [18]) stood at 0.07 ± 0.02 µM. Besides, the CC50 in [8] was 30.5 ± 6.7 µM. For the same compound, the “Subunit binding energies −Δg” value at Cp149 dimers [9] is 10.4 kT. Also, the “Rgw (mean radius of gyration, plateau)” value on Cp149 dimers [9] (ρ = 3, 30 μM subunits, 200 mM ammonium acetate, 37°C, ρ = 0: 176 ± 6 Å) was 180 Å and 180 ± 1Å. Further, on Cp149 dimers [9] (ρ = 3, 30 μM subunits, 200 mM ammonium acetate, ρ = 0: 156 ± 6), the “〈N〉w∞ (mean aggregation number at equilibrium)” value was 190 and 190 ± 11. For the same compound, at Cp149 dimers [9] (ρ = 3, 30 μM subunits, 200 mM ammonium acetate, ρ = 0: 237 ± 62 ms), the “Associated timescale of Rgw” value turned out to be 116 ± 63 ms. Further, the “Associated timescale of 〈N〉w” value at Cp149 dimers [9] (ρ = 3, 30 μM subunits, 200 mM ammonium acetate, ρ = 0: 699 ± 138 ms) worked out at 487 ± 178 ms. Also, the CC50 in series [10] was greater than 100 µM. Moreover, the “SAXS intensity at zero angle I(0)” value on Cp149 dimers [11] worked out at 1.86 cm⁻¹.
